VIM-2 inhibitor = VIM-2 metallo-beta-lactamase inhibitors, primary screen, biochemical, epi-absorbance readout, Pseudomonas aeruginosa enzyme | purified VIM-2, nitrocefin hydrolysis, epi-absorbance fluorescence | inhibition, % at 5.6 µM | 0.89% of 290,000 active | AID 1527, 2009;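 active means inhibition above the mean of all tested compounds plus 3 SD, cutoff set per screening run, cut at about 7.5% in these data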;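 further: red hydrolysis product quenches plate fluorescence so inhibitors raise well fluorescence; 0% = enzyme with DMSO and 100% = DMSO without enzyme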
HCV NS3 hel inh = inhibitors of HCV NS3 helicase, primary screen, biochemical, Cy5 molecular beacon fluorescence; Hepatitis C virus NS3 helicase; NS3 helicase DNA unwinding; inhibition, % at 10.9 µM; 0.56% of 290,000 active; AID 1800, 2009;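 active means inhibition above the mean of all tested compounds plus 3 SD, set per campaign, cut at about 35% in these data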;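 further: 0% = DMSO wells and 100% = thioflavine S control wells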
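Assay system: hepatitis C virus NS3 helicase domain fragment enzyme. Also added: annealed dual-labelled DNA beacon duplex, ATP-started. Timing: 1 h reaction at 25 °C, ATP-initiated. Technique: Cy5 fluorescence at 0 and 60 min, beacon hairpin quenching. Evaluation: % inhibition of unwinding. Replication: one well per compound.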
IMP-1 inh = IMP-1 metallo-beta-lactamase inhibitors, primary screen, biochemical, epi-absorbance readout, Pseudomonas aeruginosa enzyme | metallo-beta-lactamase IMP-1 (Pseudomonas aeruginosa) | purified IMP-1, nitrocefin hydrolysis, epi-absorbance fluorescence | inhibition, % at 5.6 µM | AID 1556, 2009 | 0.45% of 290,000 active;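 active means inhibition above the mean plus 3 SD of all compounds in the same screening run, cut at about 4.5% in these data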;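 further: 0% = IMP-1 with DMSO and 100% = DMSO wells lacking enzyme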
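Assay system: purified IMP-1; Quantity: IMP-1 0.2 nM before substrate addition; Medium: HEPES buffer pH 7.1 with ZnSO4 and Brij 35; Incubation: 15 min enzyme–compound preincubation, then 25 min nitrocefin reaction, 25 °C; Signal: fluorescence quenching readout, ex 480/em 530 nm; Controls: DMSO with and without IMP-1; Repeats: singlicate testing.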
DNA FID counter-1 = compounds displacing fluorescent DNA intercalator, primary screen, artefact control for HCV NS3 helicase inhibitor project, biochemical, FID fluorescence. AID 1845, 2009. DNA fluorescent intercalator displacement. inhibition, % at 7.9 µM. 0.17% of 290,000 active;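 further: 0% = vehicle and 100% = reference compound; higher means more ethidium bromide displaced from hairpin DNA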
NS3 helicase cf = HCV NS3 helicase inhibitors, retest, confirmation, biochemical, Cy5 molecular beacon fluorescence, triplicate; shares compounds with HCV NS3 hel inh; AID 1943, 2009; 31% of 1,600 active; inhibition, % at 10.9 µM; NS3 helicase DNA unwinding;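 active means inhibition above the mean of all tested compounds plus 3 SD, cutoff set per campaign, cut at about 36% in these data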
DNA FID counter-2 = compounds displacing fluorescent DNA intercalator, artefact control for HCV NS3 helicase inhibitor project, biochemical, FID fluorescence, triplicate; shares compounds with HCV NS3 hel inh; DNA fluorescent intercalator displacement; inhibition, % at 7.9 µM; 4% of 1,600 active; AID 1945, 2009;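 further: 0% = vehicle and 100% = reference compound; higher means more displacement of ethidium bromide from the DNA hairpin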
FID counter DR = compounds displacing fluorescent intercalator from DNA, dose response, counter-screen for HCV NS3 helicase inhibitor project, biochemical, fluorescence; AID 2172, 2009; 120 tested, under 10 active; IC50, µM; shares compounds with HCV NS3 hel inh; fluorescent intercalator displacement from DNA; call rule not given here
* = called active by the depositor; · = no result given. Sampled rows, rich in hits. Any-hit rate of the full collection: about 1.9%. Unless noted, no stated cut-off is given here; in the data, active means inhibition above about 37%; inactive means the rest.

SMILES	VIM-2 inhibitor	HCV NS3 hel inh	IMP-1 inh	DNA FID counter-1	NS3 helicase cf	DNA FID counter-2	others
O=C(CCC(=O)NC1CCCCC1)N/N=C/c1ccncc1	-2.3	-0.9	-1.9	-12.8	·	·
Cc1cc(N2C(=O)C(O)=C(C(=O)c3ccco3)C2c2cccc(O)c2)no1 (configuration not stated)	-1.0	11.6	-2.3	6.7	·	·
O=C(NCCOc1ccc2ccccc2c1)c1cncc(Br)c1	-1.1	-8.1	-0.1	-7.8	·	·
COc1cccc2c1cc1c(=O)n(CC(=O)NC3CCCCC3)nc(C)n12	-2.6	5.6	-2.4	-0.9	·	·
CC(C)(C)C(=O)C1=C(O)C(=O)N(Cc2ccccc2)C1c1ccccc1Cl (configuration not stated)	-2.5	37.8*	-5.7	-38.5	14.7	-13.2
Cc1cccc(NC(=O)CC2Nc3cccc4cccc(c34)NC2=O)c1 (configuration not stated)	1.0	45.2*	-1.4	-12.4	-25.9	13.9
O=C(O)c1ccc(NC(=S)NC(=O)c2cccc(COc3ccccc3)c2)cc1	-2.8	36.3*	-1.3	-32.1	69.8*	2.4
Fc1nc(F)c(F)c(NCCCNc2c(F)c(F)nc(F)c2F)c1F	-1.9	52.4*	-4.6	5.9	-8.2	16.3
CC(C)c1ccc(/C=C2\SC(=S)N(CCC(=O)N3CCCCC3CCO)C2=O)cc1 (configuration not stated)	-4.4	-6.7	-2.6	-41.3	·	·
NS(=O)(=O)c1ccc(NC(NC(=O)c2cccnc2)C(Cl)(Cl)Cl)cc1 (configuration not stated)	-2.2	11.4	-3.2	-5.4	·	·
O=C(c1ccc2nc(-c3ccco3)c(-c3ccco3)nc2c1)N1CCN(c2ccccc2)CC1	-0.2	41.0*	-2.2	-18.8	64.8*	-15.1	FID counter DR=>79.4
CCOC(=O)c1sc(NC(=O)C(CC)Sc2nnc3c4ccccc4n(C(C)C)c3n2)nc1C (configuration not stated)	-4.8	-0.9	-5.6	0.2	·	·
O=C(O)c1cc(N/N=C/c2ccc(OCc3ccccc3)cc2)ccc1Cl	-4.0	41.6*	-0.7	-24.9	67.2*	5.3
Cc1cccc(C(=O)OCc2cc(=O)oc3c(C)c(C)ccc23)c1O	-1.2	36.9*	-3.4	-8.1	-11.3	13.8
Fc1ccc(-[n+]2nc(Nc3ccccc3)sc2-c2cccc(Cl)c2Cl)cc1	-4.6	31.4	-3.2	-12.4	·	·
O=C(O)c1ccc2nc(-c3ccco3)c(-c3ccco3)nc2c1	1.2	45.3*	1.5	-6.2	66.8*	9.6
CCOCCCNC(=O)c1cc(Nc2ccc(OC)cc2OC)nc2ccccc12	-1.2	-12.3	-1.7	-19.3	·	·
CCCCN(C)C(=S)Nc1ccc2nc(N3CCN(CC)CC3)cc(C)c2c1	-1.1	-17.4	-3.8	16.0	·	·
O=C(CC1SC(=O)N(c2ccccc2)C1=O)Nc1cccc2ccccc12 (configuration not stated)	-0.3	45.5*	4.8*	-8.8	-3.8	-1.8
O=C(Cn1cnc2ccccc2c1=O)NCCC(=O)N1CCN(Cc2ccccc2)CC1	3.3	38.3*	-2.8	-10.0	-18.9	-5.1
Cc1nnc(-c2ccco2)c2cn(-c3cccc(Br)c3)nc12	-2.8	39.0*	-3.6	-10.1	3.7	8.9
Nc1c(C(=O)NC2CCCC2)sc2nc(-c3cccs3)ccc12	0.7	56.3*	4.1	-20.0	-16.2	5.5
CCOc1ccc(C2NCCc3cc(OC)c(OC)cc32)cc1OC (configuration not stated)	-1.8	1.4	-3.0	-5.3	·	·
Cc1ccc(C(=O)N2CCN(Cc3ccc4c(c3)OCO4)CC2)cc1C	-1.2	-2.4	-4.5	-24.5	·	·
Cc1cc(S(=O)(=O)N2CCCCC2)c(C)s1	-2.7	67.1*	-1.0	-6.6	-10.1	-4.7
SMILES	VIM-2 inhibitor	HCV NS3 hel inh	IMP-1 inh	DNA FID counter-1	NS3 helicase cf	DNA FID counter-2	others
CCN(CC)S(=O)(=O)c1ccc(NCc2ccccn2)nc1	-2.5	1.1	-1.6	2.5	·	·
Cc1cc(O)c2c(C)c(CC(=O)N3CCN(C(=O)C4COc5ccccc5O4)CC3)c(=O)oc2c1 (configuration not stated)	-3.4	46.2*	-3.1	-35.0	-5.2	-30.4
CCC(=O)Oc1ccc2ccccc2c1CNC(=O)c1ccccc1	-0.6	0.2	-2.6	-15.0	·	·
Cc1c(/C=N/NC(=O)c2cccs2)c2ccccc2n1Cc1ccccc1Cl	-1.6	3.7	-1.5	-2.6	·	·
Cc1ccc(-c2nc3ccsc3c(=O)[nH]2)cc1	-1.3	8.6	-2.7	-1.6	·	·
Cc1cc(C)nc(NS(=O)(=O)c2ccc(NC(=O)c3ccc(N4C(=O)CCC4=O)cc3)cc2)n1	-1.4	60.1*	-3.2	-14.1	-21.4	12.1
CCN(CC(=O)NCc1ccc(Cl)cc1)C(=O)CNS(=O)(=O)c1ccc(NC(C)=O)cc1	-2.9	6.7	-2.9	-14.2	·	·
COc1cccc(C=Nc2ccc(N3CCOCC3)cc2)c1O	-1.3	14.2	-18.9	1.7	·	·
CCSc1ncc(Cl)c(C(=O)Nc2ccc(S(=O)(=O)Nc3ncccn3)cc2)n1	-0.3	4.7	-0.1	-3.0	·	·
Cc1ccc2occ(/C=N/NC(=O)c3ccc(O)cc3)c(=O)c2c1	-7.0	8.5	4.1	-6.7	·	·
Clc1cccc(CN2CCN(Cc3nc(CCc4ccccc4)no3)CC2)c1	-1.6	4.3	-2.2	-9.9	·	·
N[C@@H](Cc1ccccc1)C(=O)N1CCC(C(=O)NCC(=O)NCC(=O)O)CC1	-3.3	-6.1	-2.1	-2.2	·	·
CC1Sc2ccc(S(=O)(=O)N3CCC(C(=O)N(C)Cc4ccccc4)CC3)cc2NC1=O (configuration not stated)	0.0	-11.1	-1.2	-49.9	·	·
O=C(C1CCN(c2ncnc3c2nc2n3CCCCC2)CC1)N1CCN(c2cccc(Cl)c2)CC1	1.3	-36.3	-1.2	-57.7	·	·
COc1cc2[nH]c(=O)n(C3CCCCC3)c(=O)c2cc1OC	-1.4	-6.5	-3.1	-6.1	·	·
COc1cccc(NC(=O)CN2C(=O)COc3ccc(S(=O)(=O)N4CCOCC4)cc32)c1	-3.8	4.1	-5.3	-5.5	·	·
CC1CCCCN1CCCNC(=O)c1c(O)nc2ccccn2c1=O (configuration not stated)	-1.2	2.6	-0.6	-3.0	·	·
CCOC(=O)C1Nc2ccc(Br)cc2C2C=CCC12 (configuration not stated)	-1.0	38.9*	-1.7	0.3	26.3	-4.1
C#CCOc1c(Cl)cc(/C=C2/C(=O)ON=C2C)cc1OCC	-0.8	56.6*	-0.4	-25.7	71.4*	16.1
